Reference: BindingDB's records for doi:10.1021/jm020269o (The Pennsylvania State University, 2003)

Columns and labels:
[1] = target: T1, Bifunctional epoxide hydrolase 2 (Homo sapiens, UniProt P34913); experiment: Inhibitory activity against human soluble epoxide hydrolase
T1 sequence (P34913 whole entry): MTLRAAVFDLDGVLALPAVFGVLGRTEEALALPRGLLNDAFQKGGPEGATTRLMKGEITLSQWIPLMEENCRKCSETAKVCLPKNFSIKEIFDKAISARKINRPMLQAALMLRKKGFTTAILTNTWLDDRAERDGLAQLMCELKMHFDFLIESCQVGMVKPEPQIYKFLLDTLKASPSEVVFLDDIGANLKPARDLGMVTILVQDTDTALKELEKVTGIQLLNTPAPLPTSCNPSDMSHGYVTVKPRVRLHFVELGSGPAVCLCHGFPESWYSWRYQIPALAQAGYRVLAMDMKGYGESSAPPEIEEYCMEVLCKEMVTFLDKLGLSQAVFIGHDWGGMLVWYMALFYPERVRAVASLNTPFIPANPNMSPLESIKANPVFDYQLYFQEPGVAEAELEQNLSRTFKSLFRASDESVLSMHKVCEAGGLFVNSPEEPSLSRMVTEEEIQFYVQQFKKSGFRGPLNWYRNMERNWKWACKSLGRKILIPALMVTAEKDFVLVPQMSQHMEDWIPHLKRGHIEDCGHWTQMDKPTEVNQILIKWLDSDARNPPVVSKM
In short: (§1)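 Recombinant sEH (human HsEH or mouse MsEH) was expressed in baculovirus, affinity-purified to at least 97% purity, and had no detectable esterase or glutathione transferase activity. Enzyme (HsEH 0.20 µM, MsEH 0.10 µM) was preincubated with inhibitor for 5 min at 30 °C in pH 7.4 sodium phosphate buffer. Racemic 4-nitrophenyl-trans-2,3-epoxy-3-phenylpropyl carbonate (40 µM) was then added. 4-Nitrophenolate was read at 405 nm over 1 min. Assays were run in triplicate, with inhibitor up to 500 µM. IC50 came from regression of at least five points.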

[2] = target: T2, Bifunctional epoxide hydrolase 2 (Mus musculus, UniProt P34914); experiment: Inhibitory activity against murine soluble epoxide hydrolase; in short: as §1
T2 sequence (P34914 whole entry): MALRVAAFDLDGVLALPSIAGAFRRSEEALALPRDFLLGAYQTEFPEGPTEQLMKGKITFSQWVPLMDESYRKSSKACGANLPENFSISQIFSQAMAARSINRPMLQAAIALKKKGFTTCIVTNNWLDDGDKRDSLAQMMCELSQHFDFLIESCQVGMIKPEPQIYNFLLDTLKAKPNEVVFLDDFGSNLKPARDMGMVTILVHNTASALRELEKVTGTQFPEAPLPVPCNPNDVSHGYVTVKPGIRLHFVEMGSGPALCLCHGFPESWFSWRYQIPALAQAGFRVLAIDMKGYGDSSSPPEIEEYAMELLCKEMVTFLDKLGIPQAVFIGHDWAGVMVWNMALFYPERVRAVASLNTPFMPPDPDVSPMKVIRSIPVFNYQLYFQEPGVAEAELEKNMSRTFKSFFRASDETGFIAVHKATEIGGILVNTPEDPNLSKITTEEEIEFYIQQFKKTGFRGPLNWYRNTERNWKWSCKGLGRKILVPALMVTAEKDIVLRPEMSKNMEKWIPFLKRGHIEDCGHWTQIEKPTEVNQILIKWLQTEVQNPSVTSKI

Structure (SMILES) | IC50 [1] [µM] | IC50 [2] [µM]
CCCCCCCCCCCCNC(=O)NC1CCCC1 [1-Cyclopentyl-3-dodecyl-urea] | 0.549 | 0.1
CCCCCCCCCCCCNC(=O)NCC(C)(C)C(C)(C)C [1-Dodecyl-3-(2,2,3,3-tetramethyl-butyl)-urea] | 229 | 0.129
CCCCCCNC(=O)NC [1-Hexyl-3-methyl-urea] | – | 224
CN(C(=O)NC1CCCCC1)c1ccccc1 [3-Cyclohexyl-1-methyl-1-phenyl-urea] | 129 | 195
CC(C)(C)OC(=O)CNC(=O)NC1CCCCC1 [(3-Cyclohexyl-ureido)-acetic acid tert-butyl ester] | 19 | 4.37
O=C(Nc1ccc(Cl)c(Cl)c1)Nc1ccc(Cl)c(Cl)c1 [US8815951, 299] | 0.257 | –
